What was measured:
[1] = Cytotoxicity against CEM cells; type: cell-based; settings: human, CEM (CCRF-CEM) cells
Method in brief: (§1)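 Mock-infected MT-4 or CEM cultures exposed to compound dilutions at 37 °C, with incubation times as in the antiviral runs. Viable cell number determined. Means of at least two separate experiments.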

[2] = Cytotoxicity against MT4 cells; type: cell-based; settings: human; method in brief: as §1

Compound: Fc1cccc(F)c1C1SCc2nc3ccccc3n21 (configuration not stated) [THIAZOLOBENZIMIDAZOLE]
- CC50 [1]: 50 µM
- CC50 [2]: 19.2 µM
